Nine molecules from PubChem BioAssay AID623962 (The Scripps Research Institute Molecular Screening Center, 2012) can be followed below.

Structures are written as SMILES. Active and inactive are the calls of the source.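 The calls were made as follows: active = mean inhibition at 10 µM of 50% or more; inactive = mean inhibition at 10 µM below 50%.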

The experiment relates to Huh-7.5 HCV Rluc replicon, luciferase luminescence, 72 h. In words: HCV RNA replication inhibitors in Huh-7.5 cells – cell-based, luminescence, Renilla luciferase replicon, orthogonal assay for HCV NS3 helicase inhibitor project, late-stage follow-up (AID 623962). To be noted: at 10 µM; stronger effect = higher value. In outline:
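Dosing: one concentration, 10 µM in 0.5% DMSO / Assay system: Huh-7.5 HCV Renilla luciferase replicon cells / Benchmarks: DMSO-treated cells as uninhibited reference / Signal: Renilla luciferase luminescence of lysed cells / Schedule: cell attachment 4-5 h, then compound exposure 72 h, 37 °C, 5% CO2 / Read-out basis: % replication inhibition versus DMSO-treated cells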
On the technique in general: Replicon systems follow genome replication, usually without infectious particles.
On to `Cc1ccc2nc(-c3ccc4nc(-c5ccc(NC(=O)c6ccc(Cl)cc6)cc5)sc4c3)sc2c1S(=O)(=O)O`, for which the inhibition was 42% (inactive). The figure for `Cc1ccc2nc(-c3ccc4nc(-c5ccc6nc(-c7ccc(N)cc7)sc6c5)sc4c3)sc2c1S(=O)(=O)O` is 59%; for `Cc1ccc2nc(-c3ccc4nc(-c5ccc(NC(=S)Nc6ccccc6)cc5)sc4c3)sc2c1S(=O)(=O)O` it is 9% (inactive); for `Cc1ccc2nc(-c3ccc4nc(-c5ccc(NC(=O)c6cccnc6)cc5)sc4c3)sc2c1S(=O)(=O)O` it is 51%.

Consider `CCOc1ccc2nc(NC(=O)c3ccc4ncsc4c3)sc2c1`, for which the inhibition is 99%. On to `Cc1ccc2nc(-c3ccc4nc(-c5ccc(NCc6ccccc6)cc5)sc4c3)sc2c1S(=O)(=O)O`, for which the inhibition is -64% (inactive). The figure for `Cc1ccc2nc(-c3ccc4nc(-c5ccc(NC(=O)c6ccncc6)cc5)sc4c3)sc2c1S(=O)(=O)O` is 59%; for `COc1ccc(NC(=O)Nc2ccc(-c3nc4ccc(-c5nc6ccc(C)c(S(=O)(=O)O)c6s5)cc4s3)cc2)cc1` it is 21% (inactive); for `Cc1ccc2nc(-c3ccc(NC(=O)c4ccc(C(F)(F)F)cc4)cc3)sc2c1S(=O)(=O)O` it is 11% (inactive).

As usually defined, the inhibition is the change of the read-out against control, counted positive when it falls.
